Unmarked numbers belong to inactive results. Inconclusive results are not listed. The source made the active and inactive calls.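 How the source made its calls, unless noted: active means inhibition over a set limit, the all-compound mean plus 3 SD, in both replicate runs; inconclusive means over that limit in just one replicate run; inactive means at or under that limit in both runs.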
Columns and labels:
[1] = S. cerevisiae growth inhibition in permissive medium (OD615), pilot counter-assay for S. cerevisiae lifespan shortening project, permissive growth control (AID 705;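 active means growth inhibition above 25% in both replicates, a cutoff set 3 SD above the mean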); settings: OD615, 24 h, at 10 µM, stronger effect = higher value
Method in brief: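 System – S. cerevisiae with engineered DeaD lifespan system · Buffer or medium – SC raffinose/galactose permissive medium · Schedule – cells pre-grown 4 h, then 24 h compound exposure, 30 °C humidified · Technique – culture turbidity as optical density at 615 nm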

[2] = S. cerevisiae growth inhibition in restrictive medium, OD615, pilot screen, restrictive growth control, yeast lifespan reduction project (AID 706;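 active means growth inhibition above a set limit, 3 SD over mean compound inhibition, in both replicates, cut at about 43% in these data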;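 further: modified DeaD lifespan yeast strain shifted to restrictive glucose medium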); settings: OD615, 48 h, at 10 µM, stronger effect = higher value
Method in brief: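 Material: engineered S. cerevisiae DeaD strain / Medium: glucose-based CSMM-D restrictive medium / Compound: single dose of 10 µM compound final, 0.25% DMSO / Timing: 4 h pre-incubation, 48 h exposure at 30 °C / Technique: OD615 absorbance reading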

[3] = doxorubicin toxicity protection in MRP-1 cells – H69AR cells, CellTiter-Glo, duplicate, MRP-1 activator project, pilot screen (AID 807;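 active means viability increase at or above a cutoff of the median across tested compounds plus 3 SD, cut at about 8.5% in these data, passing the limit was not always enough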;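 further: compound pretreatment 18-22 h then 72 h combined with doxorubicin; 0% = doxorubicin alone and 100% = vehicle without doxorubicin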); settings: H69AR viability with doxorubicin, CellTiter-Glo luminescence; at 10 µM; stronger effect = higher value
[4] = viability of HCT116 without oncogenic beta-catenin – human colon tumor cells, pilot screen (AID 823;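 active means cell viability at or below a set limit in both duplicate runs, the limit being the all-compound median minus 4 SD, cut at about 23% in these data, passing the limit was not always enough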;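 further: 0% = wells killed by 20 µM Hyamine and 100% = untreated DMSO cell wells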); settings: HCT116 beta-catenin knockout viability, CellTiter-Glo, 60 h; at 10 µM; stronger effect = lower value
[5] = viability of PTEN-null HCT116 cells – cell-based, HCT116 clonal line, CellTiter-Glo, pilot screen (AID 824;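 active means viability at or below 27.92% in each of two runs, the all-compound median minus 4 SD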;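 further: 0% = 20 µM Hyamine control and 100% = vehicle cell control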); settings: HCT116 PTEN-deleted viability, 60 h, at 10 µM, stronger effect = lower value
[6] = RAM pathway blockade in budding yeast – dse1pr::URA3 reporter, 5-FOA selection, pilot screen (AID 869);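 further: 0% = DMSO wells with no growth and 100% = 10 µM 1-NA-PP1 with full growth; RAM network block rescues cells from 5-FOA so hits raise OD615 growth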; settings: S. cerevisiae dse1pr::URA3 5-FOA growth, OD615, 2 d; at 10 µM; stronger effect = higher value; strain carries analog-sensitive mutant Cbk1 kinase
[7] = RAM signaling pathway blockade in yeast – S. cerevisiae, Pdr1DBD-CYC8 efflux-inhibited sensitized strain, primary screen (AID 1298;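 active means RAM network inhibition above 8.4% in each of two replicates, 3 SD over the compound average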;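 further: 0% = DMSO untreated cells without growth and 100% = 10 µM 1-NA-PP1 full growth; higher means more yeast growth rescued from 5-FOA killing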); settings: S. cerevisiae cbk1-as DSE1-URA3 strain, 5-FOA growth OD615, 2 d; at 50 µM; stronger effect = higher value

| Structure (SMILES) | growth inhibition [1] | growth inhibition [2] | viability increase [3] | viability [4] | viability [5] | inhibition [6] | RAM network inhibition [7] |
| --- | --- | --- | --- | --- | --- | --- | --- |
| Oc1[nH]c2ccccc2c1C=Nc1ccc2c(c1)OCO2 | -18.5% | -9.39% | -5.2% | 75% | 71.4% | 1.74% | 1.86% |
| CNC(=O)c1c(NC(=O)c2nc3ccccc3s2)sc2c1CCC2 | 1.6% | -6.17% | -3.81% | 67.5% | 61% | 0.625% | 5.05% |
| COc1ccc(C(=O)c2c[nH]c3ccccc23)cc1 | -4.92% | 2.61% | -1.32% | 101% | 96.4% | 0.695% | -1.45% |
| CCOC(=O)C(C)Sc1nc2c(c(=O)[nH]c(=O)n2C)n1Cc1ccc(Cl)cc1 (stereo unspecified) | -3.52% | 1.73% | -4.04% | 92.6% | 91.6% | -0.265% | 2.79% |
| O=C(c1c(Cl)nc2sccn12)N1CCN(c2cccc(Cl)c2)CC1 | 0.85% | 18.6% | -4.96% | 13.8% (active) | 17.8% (active) | 0.91% | 5.21% |
| C=CCNc1nc2c(c(=O)[nH]c(=O)n2C)n1Cc1cccc(C)c1 | 2.89% | 2.92% | -1.47% | 102% | 87.5% | 2.04% | 5.89% |
| CSC1=NCCN1C(=O)c1ccc(Br)o1 | -2.9% | -7.89% | 2.54% | 102% | 94.5% | 0.975% | 7.19% |
| O=C1CC(c2ccccc2)CC(O)=C1C=NCCN1CCNCC1 (stereo unspecified) | -21.5% | -14.2% | 1.22% | 99.2% | 98.1% | -0.42% | -1.05% |
| O=C(OCCN1C(=O)c2ccccc2C1=O)c1cc2ccccc2o1 | -11.6% | -4.04% | 0.07% | 97.3% | 99.1% | 2.92% | 3.68% |
| Cc1ccc(C)c(-n2c(Cc3cc(=O)[nH]c(=O)[nH]3)nnc2SC(C)C)c1 | 0.205% | 11.1% | -3.19% | 97.7% | 89.9% | 1.74% | 0.84% |
| O=C(c1cnn2ccccc12)N1CCc2ccccc21 | 0.67% | -5.48% | -2.13% | 97.9% | 91.9% | 1.33% | 1.54% |
| O=C1CC(c2ccccc2)C(C(=O)O)N1 (stereo unspecified) | -0.84% | -18.1% | 1.77% | 99.2% | 102% | 2.74% | 0.37% |
| Cn1nc(CC(=O)NC2CCCCCC2)c2ccccc2c1=O | 3.21% | 6.03% | -2.58% | 62.4% | 76.4% | 0.825% | 1.38% |
| CCN1CCN(C(=O)C2CCN(S(=O)(=O)c3cccc4cccnc34)CC2)CC1 | -6.23% | 2.11% | -0.43% | 108% | 96.3% | 2.33% | 0.98% |
| CCCC(=O)NC(C)c1nc2ccccc2n1CC (stereo unspecified) | -0.24% | 4.37% | 0.02% | 97% | 94.4% | 0.97% | 2.35% |
| CCc1ccccc1S(=O)(=O)Cc1ccc(C(=O)NCc2ccc3c(c2)OCO3)o1 | -12% | -13.8% | -2.5% | 95.7% | 91.1% | 1.87% | 7.83% |
| CCCCCOC(=O)c1[nH]c2c(c1C)C(=O)CC(c1ccco1)C2 (stereo unspecified) | -15% | -3.28% | -5.25% | 14.5% (active) | 16.3% (active) | 0.18% | -0.31% |
| COc1cc(CCC(=O)N2CCN(c3ccc(N4CCOCC4)nn3)CC2)cc(OC)c1OC | 7.64% | 14.6% | -1.86% | 106% | 112% | 0.43% | 4.7% |
